How the values were obtained:
Hepatocyte [1] = assay: Induction of change in Endog protein expression in C57BL/6J mouse primary hepatocytes at 400 uM incubated for 8 hrs by relative-quantitation label-free proteomics analysis relative to NVP; assay type: cell-based
Method in brief: (§1)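 Fresh primary hepatocytes from male C57BL/6J mice aged 8–13 weeks, adhered overnight, then given fresh medium containing compound (400 μM), NVP (400 μM) or vehicle (0.2% DMSO) for 8 h. Lysate reduced (DTT) and alkylated (iodoacetamide), acetone-precipitated and digested with trypsin. Label-free Top10 nanoLC-MS with precursor ion area quantitation; unpaired t test P values, Cohen's d effect size.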

Hepatocyte [2] = assay: Induction of change in Actb protein expression in C57BL/6J mouse primary hepatocytes at 400 uM incubated for 8 hrs by relative-quantitation label-free proteomics analysis relative to NVP; assay type: cell-based; method in brief: as §1
Hepatocyte [3] = assay: Toxicity in C57BL/6J mouse primary hepatocytes assessed as reduction in cell viability by measuring EtBr-positive cell nuclei level at 400 uM incubated for 8 hrs by EtBr/AcrO staining based assay (reference value: 19%)
Method in brief: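 Fresh male C57BL/6J mouse hepatocytes on collagen-coated coverslips, 400 μM compound or vehicle (0.2% DMSO) for 8 h; 10 μM staurosporine as positive control. Ethidium bromide/acridine orange costaining, imaging, percentage of EtBr-positive nuclei scored as dead cells; unpaired two-tailed t test.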

Cytochrome P450 3A4 = Cytochrome P450 3A4 (Homo sapiens, UniProt P08684); assay: Drug metabolism assessed as human CYP3A4-mediated formation of 12-OHNVP at 10 uM pre-incubated for 30 mins followed by addition of NADPH regenerating reagents by uHPLC-MS analysis; assay type: ADME; details: recombinant enzyme
Method in brief: (§2)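 Insect-cell microsomes with single cDNA-expressed human P450 (100 nM) in 0.1 M potassium phosphate; 10 μM substrate prewarmed 5 min at 37 °C with NADPH-regenerating system, reaction started by adding microsomes; 30 min at 37 °C, 0.1% DMSO. Stopped, dried, reconstituted in methanol; triple-quadrupole SRM (12-OH 283.1→223.0, 2-OH 283.1→160.9, 3-OH 283.1→241.9), peak height; three replicates, mean ± SD.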

Hepatocyte [4] = assay: Induction of change in CCAR2 protein expression in human primary hepatocytes at 10 uM incubated for 48 hrs by relative-quantitation label-free proteomics analysis relative to NVP; assay type: cell-based
Method in brief: as §1, with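 “Cryoplateable pooled human” for “Fresh primary”, “(10 mixed-sex donors per pool; three pools),” for “from male C57BL/6J mice aged 8–13 weeks,”, “(10” for “(400”, “(0.1%” for “(0.2%”, “48” for “8”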

Hepatocyte [5] = assay: Induction of change in PTP4A1 protein expression in human primary hepatocytes at 10 uM incubated for 48 hrs by relative-quantitation label-free proteomics analysis relative to NVP; assay type: cell-based
Method in brief: as §1, with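 “Cryoplateable pooled human” for “Fresh primary”, “(10 mixed-sex donors per pool; three pools),” for “from male C57BL/6J mice aged 8–13 weeks,”, “(10” for “(400”, “(0.1%” for “(0.2%”, “48” for “8”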

Cytochrome P450 2A6 = molecular target: T1, Cytochrome P450 2A6 (Homo sapiens, UniProt P11509); assay: Drug metabolism assessed as human CYP2A6-mediated formation of 12-OHNVP at 10 uM pre-incubated for 30 mins followed by addition of NADPH regenerating reagents by uHPLC-MS analysis; assay type: ADME; details: recombinant enzyme; method in brief: as §2
T1 sequence (P11509 whole entry): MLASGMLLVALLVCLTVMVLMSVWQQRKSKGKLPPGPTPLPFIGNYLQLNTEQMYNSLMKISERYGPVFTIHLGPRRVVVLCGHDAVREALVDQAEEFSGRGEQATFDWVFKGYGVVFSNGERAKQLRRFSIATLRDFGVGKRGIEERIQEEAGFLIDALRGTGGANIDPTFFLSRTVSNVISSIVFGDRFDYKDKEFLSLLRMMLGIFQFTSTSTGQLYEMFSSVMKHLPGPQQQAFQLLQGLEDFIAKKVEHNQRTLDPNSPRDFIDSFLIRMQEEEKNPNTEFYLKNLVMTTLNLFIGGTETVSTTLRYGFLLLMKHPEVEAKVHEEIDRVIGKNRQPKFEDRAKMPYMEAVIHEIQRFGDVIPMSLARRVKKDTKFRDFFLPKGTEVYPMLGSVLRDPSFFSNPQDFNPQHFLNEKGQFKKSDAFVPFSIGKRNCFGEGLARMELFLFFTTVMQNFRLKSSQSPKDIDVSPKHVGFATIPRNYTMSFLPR

Cytochrome P450 [6] = assay: Drug metabolism in human primary hepatocytes assessed as Cytochrome P450-mediated formation of 8-OHNVP at 10 uM incubated for 24 to 48 hrs by uHPLC-MS analysis; assay type: ADME, cell-based
Method in brief: (§3)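 Cryoplateable pooled human hepatocytes (10 mixed-sex donors per pool, three lots), adhered overnight, then 10 μM substrate or vehicle (0.1% DMSO) for 24 or 48 h in InVitroGRO CP medium. Medium extracted with 50% acetonitrile, dried, reconstituted in methanol; uHPLC-Orbitrap MS/MS for monooxygenated metabolites, high-resolution MS for O-glucuronide.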

Hepatocyte [7] = assay: Induction of change in KlAA2013 protein expression in human primary hepatocytes at 10 uM incubated for 48 hrs by relative-quantitation label-free proteomics analysis relative to NVP; assay type: cell-based
Method in brief: as §1, with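 “Cryoplateable pooled human” for “Fresh primary”, “(10 mixed-sex donors per pool; three pools),” for “from male C57BL/6J mice aged 8–13 weeks,”, “(10” for “(400”, “(0.1%” for “(0.2%”, “48” for “8”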

[8] = Drug metabolism in C57BL/6J mouse primary hepatocytes assessed as Cytochrome P450-mediated formation of 12-OHD2NVP at 10 uM incubated for 24 hrs by uHPLC-MS analysis; assay type: ADME, cell-based
Method in brief: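 Fresh hepatocytes from male C57BL/6J mice (8–13 weeks), adhered overnight, then 10 μM substrate or vehicle (0.1% DMSO) for 24 h. Medium extracted with acetonitrile (50% final), dried, reconstituted in methanol; uHPLC-Orbitrap targeted SIM plus PRM (monooxygenated metabolites) or high-resolution ions (O-glucuronides, 459.1510/462.1700 ±5 ppm); four experimental replicates.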

Cytochrome P450 [9] = assay: Drug metabolism in human liver microsomes assessed as Cytochrome P450-mediated formation of 12-OHNVP at 10 uM […] in presence of CYP2C19 inhibitor (+)-N-3-benzyl-nirvanol and NADPH regenerating reagents by uHPLC-MS analysis; assay type: ADME
[10] = Drug metabolism in human primary hepatocytes assessed as O-GlucNVP metabolite formation at 10 uM incubated for 24 hrs by uHPLC-MS analysis; assay type: ADME, cell-based, Hepatocyte; method in brief: as §3
Cytochrome P450 [11] = assay: Drug metabolism in human primary hepatocytes assessed as Cytochrome P450-mediated formation of 3-OHNVP at 10 uM incubated for 24 to 48 hrs by uHPLC-MS analysis; assay type: ADME, cell-based; method in brief: as §3
Cytochrome P450 [12] = assay: Drug metabolism in human primary hepatocytes assessed as Cytochrome P450-mediated formation of 2-OHNVP at 10 uM incubated for 24 to 48 hrs by uHPLC-MS analysis; assay type: ADME, cell-based; method in brief: as §3
Hepatocyte [13] = assay: Induction of change in KARS protein expression in human primary hepatocytes at 10 uM incubated for 48 hrs by relative-quantitation label-free proteomics analysis relative to NVP; assay type: cell-based
Method in brief: as §1, with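 “Cryoplateable pooled human” for “Fresh primary”, “(10 mixed-sex donors per pool; three pools),” for “from male C57BL/6J mice aged 8–13 weeks,”, “(10” for “(400”, “(0.1%” for “(0.2%”, “48” for “8”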

Hepatocyte [14] = assay: Induction of change in TM9SF1 protein expression in human primary hepatocytes at 10 uM incubated for 48 hrs by relative-quantitation label-free proteomics analysis relative to NVP; assay type: cell-based
Method in brief: as §1, with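 “Cryoplateable pooled human” for “Fresh primary”, “(10 mixed-sex donors per pool; three pools),” for “from male C57BL/6J mice aged 8–13 weeks,”, “(10” for “(400”, “(0.1%” for “(0.2%”, “48” for “8”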

Hepatocyte [15] = assay: Induction of change in TMED9 protein expression in human primary hepatocytes at 10 uM incubated for 48 hrs by relative-quantitation label-free proteomics analysis relative to NVP; assay type: cell-based
Method in brief: as §1, with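 “Cryoplateable pooled human” for “Fresh primary”, “(10 mixed-sex donors per pool; three pools),” for “from male C57BL/6J mice aged 8–13 weeks,”, “(10” for “(400”, “(0.1%” for “(0.2%”, “48” for “8”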

Hepatocyte [16] = assay: Induction of change in RBM39 protein expression in human primary hepatocytes at 10 uM incubated for 48 hrs by relative-quantitation label-free proteomics analysis relative to NVP; assay type: cell-based
Method in brief: as §1, with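 “Cryoplateable pooled human” for “Fresh primary”, “(10 mixed-sex donors per pool; three pools),” for “from male C57BL/6J mice aged 8–13 weeks,”, “(10” for “(400”, “(0.1%” for “(0.2%”, “48” for “8”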

Sequence of Cytochrome P450 3A4 (P08684 whole entry): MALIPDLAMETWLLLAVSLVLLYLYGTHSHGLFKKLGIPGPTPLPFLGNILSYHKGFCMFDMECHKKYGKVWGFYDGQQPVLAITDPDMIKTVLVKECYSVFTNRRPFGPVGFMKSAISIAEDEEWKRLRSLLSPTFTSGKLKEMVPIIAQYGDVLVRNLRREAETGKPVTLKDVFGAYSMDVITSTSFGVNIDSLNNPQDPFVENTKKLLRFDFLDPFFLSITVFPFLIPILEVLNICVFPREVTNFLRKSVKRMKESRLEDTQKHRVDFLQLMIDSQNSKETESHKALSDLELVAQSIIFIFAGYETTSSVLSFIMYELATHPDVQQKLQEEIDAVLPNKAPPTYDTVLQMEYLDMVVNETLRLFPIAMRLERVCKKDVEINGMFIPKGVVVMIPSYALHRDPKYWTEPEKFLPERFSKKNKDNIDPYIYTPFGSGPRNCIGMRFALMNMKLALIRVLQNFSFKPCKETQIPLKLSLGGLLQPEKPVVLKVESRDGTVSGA

Question: Which “fold change (FC)” value (Hepatocyte [1]) does the source give for `[2H]C([2H])([2H])c1ccnc2c1NC(=O)c1cccnc1N2C1CC1` here?
Answer: 2.07

Question: What about the “fold change (FC)” value (Hepatocyte [2]) of the same compound?
Answer: 1.05

Question: And the Activity (Hepatocyte [3])?
Answer: 36.8%

Question: What about the Drug metabolism (Cytochrome P450 3A4) of the same compound?
Answer: Metabolite_Detected

Question: And the “fold change (FC)” value (Hepatocyte [4])?
Answer: -2.05

Question: What about the “fold change (FC)” value (Hepatocyte [5]) of the same compound?
Answer: -2.42

Question: What about the Drug metabolism (Cytochrome P450 2A6) of the same compound?
Answer: Metabolite_Detected

Question: And the Drug metabolism (Cytochrome P450 [6])?
Answer: Metabolite_Notdetected

Question: And the “fold change (FC)” value (Hepatocyte [7])?
Answer: 1.36

Question: And the Drug metabolism [8]?
Answer: Metabolite_Detected

Question: What about the Drug metabolism (Cytochrome P450 [9]) of the same compound?
Answer: Metabolite_Detected

Question: And the Drug metabolism [10]?
Answer: Metabolite_Detected

Question: And the Drug metabolism (Cytochrome P450 [11])?
Answer: Metabolite_Detected

Question: And the Drug metabolism (Cytochrome P450 [12])?
Answer: Metabolite_Detected

Question: What about the “fold change (FC)” value (Hepatocyte [13]) of the same compound?
Answer: -1.42

Question: And the “fold change (FC)” value (Hepatocyte [14])?
Answer: -1.86

Question: What about the “fold change (FC)” value (Hepatocyte [15]) of the same compound?
Answer: -1.93

Question: What about the “fold change (FC)” value (Hepatocyte [16]) of the same compound?
Answer: 1.7
